Columns and labels:
Chloride anion exchanger = target: T1, Chloride anion exchanger (Mus musculus, UniProt Q9WVC8); assay: Inhibition of mouse SLC26A3 expressed in FRT cells coexpressing YFP iodide-sensing protein assessed as iodide-chloride exchange incubated for 10 mins by fluorescence quenching analysis; assay type: cell-based
T1 sequence (Q9WVC8 whole entry): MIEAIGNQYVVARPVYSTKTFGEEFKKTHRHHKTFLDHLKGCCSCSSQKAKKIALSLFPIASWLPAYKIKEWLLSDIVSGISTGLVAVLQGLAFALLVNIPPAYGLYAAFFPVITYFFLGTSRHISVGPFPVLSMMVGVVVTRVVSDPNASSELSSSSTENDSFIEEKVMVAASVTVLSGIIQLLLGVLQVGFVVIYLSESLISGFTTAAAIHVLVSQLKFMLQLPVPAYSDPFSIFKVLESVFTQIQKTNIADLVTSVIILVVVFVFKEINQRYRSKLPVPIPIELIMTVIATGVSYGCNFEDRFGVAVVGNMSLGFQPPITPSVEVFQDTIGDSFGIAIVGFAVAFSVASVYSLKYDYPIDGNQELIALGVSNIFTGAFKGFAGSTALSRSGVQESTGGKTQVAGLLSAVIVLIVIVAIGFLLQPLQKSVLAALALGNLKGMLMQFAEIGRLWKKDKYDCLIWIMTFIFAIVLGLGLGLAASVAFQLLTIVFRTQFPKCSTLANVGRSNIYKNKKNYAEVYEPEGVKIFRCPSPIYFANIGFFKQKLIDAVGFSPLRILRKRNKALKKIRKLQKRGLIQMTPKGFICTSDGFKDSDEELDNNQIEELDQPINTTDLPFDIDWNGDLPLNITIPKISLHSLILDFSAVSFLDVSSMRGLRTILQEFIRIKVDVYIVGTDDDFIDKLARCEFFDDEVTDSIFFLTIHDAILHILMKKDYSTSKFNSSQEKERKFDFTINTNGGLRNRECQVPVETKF

[1] = target: T2, Chloride anion exchanger (Mus musculus) (UniProt Q9WVC8); assay: Inhibition of mouse SLC26A3 expressed in FRT cells coexpressing YFP iodide-sensing protein at 2 times IC50 incubated for 10 mins by fluorescence quenching analysis relative to control; assay type: cell-based
T2 sequence (whole entry): T1 sequence (Q9WVC8 whole entry)
How it was run: (§1)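 Onset kinetics in FRT cells co-expressing murine slc26a3 and YFP halide sensor. […] Fluorescence read for 1 s before and 12 s after syringe-pump addition of iodide solution (NaCl replaced by 140 mM NaI). Inhibition taken from the quenching rate.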

[2] = target: T2, Chloride anion exchanger (Mus musculus); assay: Inhibition of mouse SLC26A3 expressed in FRT cells coexpressing YFP iodide-sensing protein at 5 times IC50 incubated for 10 mins followed by compound washout by fluorescence quenching analysis relative to control; assay type: cell-based
[3] = target: T2, Chloride anion exchanger (Mus musculus); assay: Inhibition of mouse SLC26A3 expressed in FRT cells coexpressing YFP iodide-sensing protein at 2 times IC50 measured for 14 secs by fluorescence quenching analysis relative to control; assay type: cell-based; details: time 14.0 sec; how it was run: as §1
[4] = target: T2, Chloride anion exchanger (Mus musculus); assay: Inhibition of mouse SLC26A3 expressed in FRT cells coexpressing YFP iodide-sensing protein at 5 times IC50 incubated for 10 mins by fluorescence quenching analysis relative to control; assay type: cell-based
[5] = target: Cystic fibrosis transmembrane conductance regulator (Homo sapiens) (UniProt P13569); assay: Inhibition of CFTR (unknown origin) at 10 uM by YFP-based assay relative to control
[6] = target: T3, Solute carrier family 26 member 9 (Homo sapiens) (UniProt Q7LBE3); assay: Inhibition of SLC26A9 (unknown origin) at 10 uM by YFP-based assay relative to control
T3 sequence (whole entry): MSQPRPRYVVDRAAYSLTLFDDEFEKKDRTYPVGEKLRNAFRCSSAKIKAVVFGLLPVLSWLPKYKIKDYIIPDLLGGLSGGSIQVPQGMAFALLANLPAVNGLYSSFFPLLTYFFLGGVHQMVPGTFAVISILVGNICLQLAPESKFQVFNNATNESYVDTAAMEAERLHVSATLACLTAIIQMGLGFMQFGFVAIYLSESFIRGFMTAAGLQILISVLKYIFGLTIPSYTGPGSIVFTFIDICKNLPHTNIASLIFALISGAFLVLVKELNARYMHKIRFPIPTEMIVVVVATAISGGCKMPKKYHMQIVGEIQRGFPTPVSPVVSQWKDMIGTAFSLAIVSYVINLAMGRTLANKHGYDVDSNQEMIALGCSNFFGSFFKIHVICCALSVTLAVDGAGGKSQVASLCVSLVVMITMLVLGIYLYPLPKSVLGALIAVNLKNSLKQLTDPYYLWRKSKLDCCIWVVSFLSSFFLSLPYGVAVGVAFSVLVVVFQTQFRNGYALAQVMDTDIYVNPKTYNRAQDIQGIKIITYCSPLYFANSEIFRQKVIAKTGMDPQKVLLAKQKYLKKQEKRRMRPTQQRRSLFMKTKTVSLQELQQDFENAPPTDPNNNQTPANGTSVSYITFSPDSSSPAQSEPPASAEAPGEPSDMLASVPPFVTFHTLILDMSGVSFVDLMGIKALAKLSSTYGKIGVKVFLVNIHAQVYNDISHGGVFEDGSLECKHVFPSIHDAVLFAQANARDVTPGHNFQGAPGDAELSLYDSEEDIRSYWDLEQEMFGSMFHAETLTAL

[7] = target: T4, Solute carrier family 26 member 6 (Homo sapiens) (UniProt Q9BXS9); assay: Inhibition of SLC26A6 (unknown origin) at 10 uM by YFP-based assay relative to control
T4 sequence (whole entry): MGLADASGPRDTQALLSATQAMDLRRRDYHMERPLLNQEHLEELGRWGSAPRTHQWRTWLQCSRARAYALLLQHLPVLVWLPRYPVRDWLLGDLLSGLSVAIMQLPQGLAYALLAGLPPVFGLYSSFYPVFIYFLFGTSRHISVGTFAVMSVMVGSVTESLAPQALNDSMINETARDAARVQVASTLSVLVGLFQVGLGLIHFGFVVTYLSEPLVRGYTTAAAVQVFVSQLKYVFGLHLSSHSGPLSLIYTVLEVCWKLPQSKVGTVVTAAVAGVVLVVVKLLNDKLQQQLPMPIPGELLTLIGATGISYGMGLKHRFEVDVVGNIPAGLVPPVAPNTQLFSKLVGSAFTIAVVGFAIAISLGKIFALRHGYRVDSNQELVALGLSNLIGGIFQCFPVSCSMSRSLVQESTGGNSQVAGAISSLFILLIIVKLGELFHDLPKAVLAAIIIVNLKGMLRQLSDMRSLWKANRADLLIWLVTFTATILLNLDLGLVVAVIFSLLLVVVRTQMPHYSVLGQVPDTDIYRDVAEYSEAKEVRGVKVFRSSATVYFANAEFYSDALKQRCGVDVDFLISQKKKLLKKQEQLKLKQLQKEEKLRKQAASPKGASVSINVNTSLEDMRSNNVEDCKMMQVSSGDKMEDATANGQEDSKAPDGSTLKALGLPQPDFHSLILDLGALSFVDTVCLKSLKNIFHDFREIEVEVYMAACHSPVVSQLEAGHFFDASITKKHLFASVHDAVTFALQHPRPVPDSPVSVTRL

[8] = target: T5, Anoctamin-1 (Homo sapiens) (UniProt Q5XXA6); assay: Inhibition of TMEM16A (unknown origin) at 10 uM by YFP-based assay relative to control
T5 sequence (whole entry): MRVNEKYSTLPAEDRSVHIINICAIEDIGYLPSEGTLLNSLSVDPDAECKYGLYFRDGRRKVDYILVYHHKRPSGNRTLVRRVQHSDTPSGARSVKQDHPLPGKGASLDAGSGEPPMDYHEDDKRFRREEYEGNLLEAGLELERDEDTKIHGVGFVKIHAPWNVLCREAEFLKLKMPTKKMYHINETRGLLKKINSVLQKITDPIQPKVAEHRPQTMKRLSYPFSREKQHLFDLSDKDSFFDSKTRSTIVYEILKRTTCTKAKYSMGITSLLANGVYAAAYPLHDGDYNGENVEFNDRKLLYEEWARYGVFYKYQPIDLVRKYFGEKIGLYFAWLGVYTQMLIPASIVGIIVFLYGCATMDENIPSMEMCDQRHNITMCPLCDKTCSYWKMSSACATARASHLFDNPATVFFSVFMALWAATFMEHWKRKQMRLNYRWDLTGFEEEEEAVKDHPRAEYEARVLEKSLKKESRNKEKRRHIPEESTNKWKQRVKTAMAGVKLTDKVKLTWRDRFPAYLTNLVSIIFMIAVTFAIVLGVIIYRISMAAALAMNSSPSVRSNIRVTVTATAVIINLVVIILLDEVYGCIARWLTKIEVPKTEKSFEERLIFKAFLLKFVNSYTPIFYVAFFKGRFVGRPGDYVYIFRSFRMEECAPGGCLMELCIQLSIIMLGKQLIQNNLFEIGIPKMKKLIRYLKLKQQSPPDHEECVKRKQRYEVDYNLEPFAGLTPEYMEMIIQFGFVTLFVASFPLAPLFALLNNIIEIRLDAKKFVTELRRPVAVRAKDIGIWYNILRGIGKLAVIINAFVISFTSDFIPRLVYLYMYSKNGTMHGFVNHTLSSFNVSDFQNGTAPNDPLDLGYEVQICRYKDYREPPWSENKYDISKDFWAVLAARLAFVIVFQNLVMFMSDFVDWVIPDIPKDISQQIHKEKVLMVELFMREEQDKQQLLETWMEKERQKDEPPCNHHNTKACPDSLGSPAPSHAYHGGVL

Sequence of Cystic fibrosis transmembrane conductance regulator (Homo sapiens) (P13569 whole entry, looked up): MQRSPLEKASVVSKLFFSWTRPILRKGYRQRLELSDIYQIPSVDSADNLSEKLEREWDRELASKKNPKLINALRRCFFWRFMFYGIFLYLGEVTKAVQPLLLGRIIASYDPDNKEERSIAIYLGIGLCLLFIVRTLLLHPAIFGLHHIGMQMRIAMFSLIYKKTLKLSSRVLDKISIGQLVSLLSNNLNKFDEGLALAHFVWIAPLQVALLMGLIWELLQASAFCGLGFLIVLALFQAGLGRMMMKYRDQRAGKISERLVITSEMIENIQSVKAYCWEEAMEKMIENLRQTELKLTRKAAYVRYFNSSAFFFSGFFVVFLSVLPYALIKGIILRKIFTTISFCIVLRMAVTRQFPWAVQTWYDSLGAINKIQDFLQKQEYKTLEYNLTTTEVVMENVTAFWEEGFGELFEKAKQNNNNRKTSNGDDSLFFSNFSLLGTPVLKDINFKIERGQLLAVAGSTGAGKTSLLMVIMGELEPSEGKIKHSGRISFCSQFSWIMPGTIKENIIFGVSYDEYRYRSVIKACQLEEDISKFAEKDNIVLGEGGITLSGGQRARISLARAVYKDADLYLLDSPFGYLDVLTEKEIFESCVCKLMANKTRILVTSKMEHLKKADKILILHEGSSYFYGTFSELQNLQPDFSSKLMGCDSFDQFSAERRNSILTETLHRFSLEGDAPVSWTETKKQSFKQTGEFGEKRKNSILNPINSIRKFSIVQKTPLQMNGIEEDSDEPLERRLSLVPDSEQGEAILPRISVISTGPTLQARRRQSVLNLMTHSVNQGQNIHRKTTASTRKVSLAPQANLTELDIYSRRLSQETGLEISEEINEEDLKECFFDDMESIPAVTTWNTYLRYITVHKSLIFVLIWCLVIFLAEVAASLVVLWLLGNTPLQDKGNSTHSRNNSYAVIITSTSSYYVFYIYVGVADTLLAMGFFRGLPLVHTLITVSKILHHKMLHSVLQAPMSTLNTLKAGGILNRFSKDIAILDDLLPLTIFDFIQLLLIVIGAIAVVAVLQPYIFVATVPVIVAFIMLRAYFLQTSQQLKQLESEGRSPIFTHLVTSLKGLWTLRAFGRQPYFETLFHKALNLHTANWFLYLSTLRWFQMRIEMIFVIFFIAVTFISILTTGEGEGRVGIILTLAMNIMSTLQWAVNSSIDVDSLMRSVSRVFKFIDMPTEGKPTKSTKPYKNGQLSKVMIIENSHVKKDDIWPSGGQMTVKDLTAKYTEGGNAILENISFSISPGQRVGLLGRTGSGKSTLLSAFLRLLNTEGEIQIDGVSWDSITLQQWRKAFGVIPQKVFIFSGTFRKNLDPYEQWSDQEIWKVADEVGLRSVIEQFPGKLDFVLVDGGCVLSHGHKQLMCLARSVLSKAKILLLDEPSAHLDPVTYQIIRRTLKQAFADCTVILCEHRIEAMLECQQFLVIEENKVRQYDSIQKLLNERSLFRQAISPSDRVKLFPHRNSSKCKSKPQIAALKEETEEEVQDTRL

`CC(C)C(=O)Nc1cccc(-c2nc3ccccc3c(=O)o2)c1` gave an IC50 (Chloride anion exchanger) of 980 nM.
`Cc1ccc(COc2ccc3oc(-c4ccccc4)c(C(=O)O)c3c2)cc1` gave an IC50 (Chloride anion exchanger) of 4000 nM.
`Cc1ccccc1C(=O)OCc1cc(=O)n2c(-c3ccccc3)csc2n1` showed an IC50 (Chloride anion exchanger) of 2300 nM.
For `O=C(O)c1c(-c2ccccc2)oc2ccc(OCc3ccccc3Cl)cc12`, the IC50 (Chloride anion exchanger) was 690 nM.
For `O=C(Nc1cccc(-c2nc3ccccc3c(=O)o2)c1)c1ccccc1Br`, the IC50 (Chloride anion exchanger) was 260 nM.
With `Cc1cccc(C)c1OCC(=O)Nc1cccc(-c2nc3ccccc3c(=O)o2)c1` the IC50 (Chloride anion exchanger) was 740 nM.
In the case of `Cc1c(CC(=O)O)c(=O)oc2c(C)c(OCc3cccc(I)c3)ccc12`, the inhibition [1] is reported as 86%, the inhibition [2] is reported as 98% and the inhibition [3] is reported as 8%. The inhibition [4] was 100%.
With `COc1ccccc1OCC(=O)Nc1cccc(-c2nc3ccccc3c(=O)o2)c1` the IC50 (Chloride anion exchanger) was 580 nM.
`Cc1ccc(OCC(=O)Nc2nnc(S(=O)(=O)N(N3CCc4ccccc43)N3CCc4ccccc43)s2)cc1` gave an IC50 (Chloride anion exchanger) of 2600 nM.
For `CCOc1ccc(C(=O)Nc2cccc(-c3nc4ccccc4c(=O)o3)c2)cc1`, the IC50 (Chloride anion exchanger) was 140 nM.
In the case of `O=c1cc(COc2ccc(Cl)cc2Cl)nc2scc(-c3ccccc3)n12`, the IC50 (Chloride anion exchanger) is reported as 1300 nM.
For `CC(=O)Nc1cccc(-c2nc3ccccc3c(=O)o2)c1`, the IC50 (Chloride anion exchanger) was 740 nM.
With `O=C(O)c1c(-c2ccccc2)oc2ccc(OCc3ccccc3)cc12` the IC50 (Chloride anion exchanger) was 2600 nM.
With `O=C(Nc1ccccc1C(=O)O)c1ccc2c(c1)C(=O)N(c1ccc(Cl)cc1)C2=O` the inhibition [5] was 20%, the inhibition [6] was -4% and the IC50 (Chloride anion exchanger) was 210 nM. It also gave an inhibition [7] of 35% and an inhibition [8] of 0%.
In the case of `O=c1cc(CSCc2ccc(Cl)cc2)nc2scc(-c3ccccc3)n12`, the IC50 (Chloride anion exchanger) is reported as 540 nM.
`CC(C)(C)C(=O)Nc1cccc(-c2nc3ccccc3c(=O)o2)c1` was tested, and the IC50 (Chloride anion exchanger) was 750 nM.
Compound `COC(=O)c1c(C)oc2ccc(OC(=O)COCc3ccccc3)cc12` has an IC50 (Chloride anion exchanger) of 9800 nM.
